Screening data from PubChem.
Only some compounds are listed: those with a hit (about 3.5% of all), similar ones and a draw of the others.
MrgX1 agonist = agonists of human MrgX1 receptor; actives 0.44% (n = 310,000); B-score at 10 µM; AID 588627; MrgX1-HEK293 cells, Fluo-4 calcium fluorescence, agonist mode; hits give high values;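 active means calcium response B-score plate-corrected fluorescence ratio at least 3 library SD, with starting fluorescence B-score inside 5 SD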
Target sequence (Q96LB2 whole entry, looked up): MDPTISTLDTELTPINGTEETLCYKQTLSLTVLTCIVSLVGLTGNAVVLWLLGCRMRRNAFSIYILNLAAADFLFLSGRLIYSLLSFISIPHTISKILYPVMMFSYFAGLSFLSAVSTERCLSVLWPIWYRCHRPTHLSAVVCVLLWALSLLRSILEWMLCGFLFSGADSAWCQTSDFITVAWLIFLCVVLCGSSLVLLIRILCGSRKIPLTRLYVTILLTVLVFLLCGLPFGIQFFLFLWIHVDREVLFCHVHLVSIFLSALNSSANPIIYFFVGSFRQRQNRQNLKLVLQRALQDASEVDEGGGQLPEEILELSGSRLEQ
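Material – MrgX1-expressing HEK293 cells · Input – 15,000 cells seeded per well · Dosing – compound as first of three additions · Times – overnight seeding, then 1 h dark dye loading · Measured by – kinetic Fluo-4 NW fluorescence of intracellular calcium · Read-out – B-scored fluorescence response ratio · Benchmarks – positive and negative control wells on each plate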
MrgX1 antag = human MrgX1 receptor antagonism, primary screen | actives 1.3% (n = 310,000) | MRGX1-HEK293 calcium flux, Fluo-4, BAM8-22 antagonism; hits give low values | AID 588676 | B-score at 10 µM;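 active means calcium-response B-score plate-corrected more than 3 library SD below zero, starting fluorescence within 5 deviations, no agonist response on first addition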;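 further: peak minus trough fluorescence over baseline after final BAM8-22 challenge near maximal dose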
MrgX1 allo act = allosterically activates human MrgX1 receptor signaling; MrgX1-HEK293, Fluo-4 calcium flux, FDSS; hits give high values; B-score at 10 µM; actives 0.63% (n = 310,000);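 active means plate-corrected calcium response at least 3 library SD above typical, normal starting fluorescence, not activating the receptor alone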;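 further: compound read alongside a low EC10 to EC30 dose of BAM8-22 agonist; peak minus trough fluorescence over baseline measured at the second addition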
RGS4 inh = inhibitors of human RGS4. P49798. B-score at 10 µM. actives 0.45% (n = 310,000). HEK293 M3R/RGS4 inducible, Fluo-4 calcium flux; hits give high values; triggered by carbachol at its EC20. AID 463165;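 active means B-score, a plate-corrected calcium signal, over three deviations above library mean, with baseline fluorescence within five deviations of library mean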;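 further: RGS4 expression induced by doxycycline in cells with stable M3 receptor; B-score is computed from the integrated fluorescence ratio over baseline after carbachol; higher B-score means a larger calcium signal and so more RGS4 inhibition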
Target sequence (P49798 whole entry, looked up): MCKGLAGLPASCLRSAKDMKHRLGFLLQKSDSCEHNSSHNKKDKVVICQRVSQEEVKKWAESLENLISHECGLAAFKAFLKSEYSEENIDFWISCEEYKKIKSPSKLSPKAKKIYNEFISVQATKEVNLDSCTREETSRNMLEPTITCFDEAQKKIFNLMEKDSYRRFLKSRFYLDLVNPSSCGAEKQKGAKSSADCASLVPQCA
RGS4 pot = RGS4 potentiation or activation; HEK293 M3R/inducible RGS4, carbachol calcium flux Fluo4; hits give low values; B-score at 10 µM; actives 0.92% (n = 310,000);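 active means B-score of the integrated calcium signal more than 4 SD below the library mean, with starting fluorescence not abnormally high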;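 further: negative B-score means reduced calcium response which marks RGS4 activation or potentiation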
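Also added: carbachol at ECmax as muscarinic agonist stimulus; Assay system: HEK293 cells with stable M3R and inducible RGS4; Timing: overnight RGS4 induction, 30 min dye load 37 °C, 20 min compound RT; Measured by: Fluo4-AM (2 µM) calcium-flux fluorescence, kinetic read.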
MrgX1 ant reconf = human MrgX1 receptor antagonism, re-confirmation screen | actives 19% (n = 2,300) | remaining BAM8-22 calcium response % of control (hits give low values), % at 10 µM | AID 602420 | shares compounds with MrgX1 antag | MrgX1-HEK293, BAM8-22 calcium flux, Fluo-4; hits give low values;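 active means remaining agonist calcium response no higher than 100% minus 3 SD of agonist-only control wells, with starting fluorescence near control levels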;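 further: agonist BAM8-22 given at a near maximal EC90 to ECmax level; peak minus minimum fluorescence divided by baseline after agonist addition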
HEK293 Ca flux = MrgX1 antagonist counter-screen hit in parental HEK293 cells | Fluo-4 calcium fluorescence, FDSS | actives 2% (n = 4,000) | fluorescence ratio F(max-min)/F0 at 10 µM | shares compounds with MrgX1 antag;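 active means duplicate-averaged calcium fluorescence ratio at least three times the standard deviation of buffer wells, a nonspecific response in parental cells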
HEK293 Ca counter = activity in parental HEK293 cells without MrgX1; shares compounds with MrgX1 antag; parental HEK293 calcium flux, Fluo-4 fluorescence ratio; hits give high values; fluorescence ratio F(max-min)/F0 at 10 µM; actives 0.4% (n = 4,000); AID 624114;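 active means calcium fluorescence ratio, averaged over duplicates, at least 3 SD of the buffer-well ratio, meaning a nonspecific response in receptor-free cells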;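 further: untransfected parental HEK293 lacking MrgX1 used as counterscreen for MrgX1 allosteric activators; fluorescence change taken during the second addition on a kinetic imager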
HEK293 Ca cntr2 = MrgX1 activator counter-screen hit in parental HEK293 cells. shares compounds with MrgX1 antag. Fluo-4 calcium fluorescence (FDSS); hits give high values. fluorescence ratio F(max-min)/F0 at 10 µM. actives 8.7% (n = 4,000). AID 624115;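 active means calcium fluorescence ratio at least three times the spread of buffer wells, meaning a non-specific response in parental cells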
Large screens that a line does not name were inactive (follow-up assays come after a bar, where shown).

O=C(c1cnn2c(C(F)F)cc(-c3ccccc3)nc12)N1CCc2ccccc21	MrgX1 antag -4.7 | MrgX1 ant reconf inactive | HEK293 Ca flux inactive | HEK293 Ca counter inactive | HEK293 Ca cntr2 inactive
CSCCC(C(=O)OCC(=O)c1ccc(C)c(C)c1)N1C(=O)c2cc(Cl)c(Cl)cc2C1=O (stereo not drawn)	MrgX1 antag -5.2 | MrgX1 ant reconf inactive | HEK293 Ca flux inactive | HEK293 Ca counter inactive | HEK293 Ca cntr2 inactive
Cc1cc(Br)ccc1NCc1ccccn1	MrgX1 antag -6 | MrgX1 ant reconf inactive | HEK293 Ca flux inactive | HEK293 Ca counter inactive | HEK293 Ca cntr2 inactive
COC(=O)CSc1nnc(-c2ccc(OC)c(OC)c2)o1	none
CCN(CC)c1ccc(S(=O)(=O)N2CCOCC2)cc1NC(=O)c1cc(=O)c2ccccc2o1	none
O=C1c2cccc3c(N4CCCCC4)ccc(c23)C(=O)N1c1cccc(O)c1	MrgX1 antag -5.16 | MrgX1 ant reconf inactive | HEK293 Ca flux inactive | HEK293 Ca counter inactive | HEK293 Ca cntr2 inactive
Cc1ccc2c(c1)nnn2C1CCN(S(=O)(=O)c2ccc(C(=O)NC3CCCC3)cc2)CC1	none
COc1ccc(C(=O)N(C)Cc2ccccn2)cc1OC1CCN(C(C)C)CC1	MrgX1 antag -5.2 | MrgX1 ant reconf inactive | HEK293 Ca flux inactive | HEK293 Ca counter inactive | HEK293 Ca cntr2 inactive
COc1ccc(-c2c(C#N)c(N)nc3c2c(=O)n(C)c(=O)n3C)cc1Cl	MrgX1 antag -8.3 | MrgX1 ant reconf inactive | HEK293 Ca flux inactive | HEK293 Ca counter inactive | HEK293 Ca cntr2 inactive
Cc1noc(/C=C/N(C)C)c1S(=O)(=O)NC1CCCCC1	none
S=c1nc(-c2ccccc2Br)[nH][nH]1	MrgX1 antag -6.1 | MrgX1 ant reconf inactive | HEK293 Ca flux inactive | HEK293 Ca counter inactive | HEK293 Ca cntr2 inactive
Cc1ccc(C(=O)Nc2nccs2)cc1	MrgX1 antag -5.3 | MrgX1 ant reconf inactive | HEK293 Ca flux inactive | HEK293 Ca counter inactive | HEK293 Ca cntr2 inactive
Cc1nc2ccc(NC(=O)COc3ccccc3F)cc2s1	MrgX1 antag -5.82 | MrgX1 ant reconf 80.4% | HEK293 Ca flux inactive | HEK293 Ca counter inactive | HEK293 Ca cntr2 inactive
COc1cc(/C=N/NC(N)=O)cc(Br)c1OCc1ccc(C)cc1	none
CSc1ccccc1OCc1cc(C(=O)N2CCC(c3ccncc3)CC2)no1	MrgX1 antag -6.1 | MrgX1 ant reconf 80% | HEK293 Ca flux inactive | HEK293 Ca counter inactive | HEK293 Ca cntr2 inactive
COC(=O)C1CSC(C(=O)OC)N1C(=O)CN1CCN(c2ccccc2)CC1 (stereo not drawn)	MrgX1 antag -8.1 | MrgX1 ant reconf 77% | HEK293 Ca flux inactive | HEK293 Ca counter inactive | HEK293 Ca cntr2 inactive
Cc1ccc(-n2cc(S(=O)(=O)c3ccc(C)cc3)[nH]c2=O)cc1	MrgX1 antag -4.8 | MrgX1 ant reconf inactive | HEK293 Ca flux inactive | HEK293 Ca counter inactive | HEK293 Ca cntr2 inactive
C[C@@]12C(=O)N(c3ccc(F)cc3)C(=O)N1[C@@H]1c3ccccc3OC[C@@H]1[C@H]2c1ccccc1	none
O=C(Nc1ncnc2c1ncn2C1OC(COC(=O)c2ccccc2)C(F)C1O)c1ccccc1 (stereo not drawn)	none
COc1ccc(OC)c(S(=O)(=O)Nc2ccc(CC(=O)O)cc2)c1	MrgX1 antag -9.2 | MrgX1 ant reconf inactive | HEK293 Ca flux inactive | HEK293 Ca counter inactive | HEK293 Ca cntr2 inactive
Clc1cccc(-c2nc(NCc3cccnc3)c3ccccc3n2)c1	none
CCCc1cc(=O)oc2cc(C)cc(OCC(=O)N3CCC(C(N)=O)CC3)c12	MrgX1 antag -4.95 | MrgX1 ant reconf inactive | HEK293 Ca flux inactive | HEK293 Ca counter inactive | HEK293 Ca cntr2 inactive
O=C(c1cccc(C(F)(F)F)c1)N1CCC(O)(CS(=O)(=O)Cc2ccc(Cl)cc2)CC1	none
OCC1(CCCc2ccccc2)CCN(C2CCSCC2)CC1	none
CCN(CC)CCNC(=O)c1ccc(NC(=O)Cc2ccccc2F)cc1	none
CCCN1C(=O)C(NC(C)=O)c2ccccc21 (stereo not drawn)	none
CCN1CCCC1CNC1=NCCCCC1 (stereo not drawn)	MrgX1 antag -5.2 | MrgX1 ant reconf 83% | HEK293 Ca flux inactive | HEK293 Ca counter inactive | HEK293 Ca cntr2 inactive
CN(C(=O)COC(=O)c1cc2c(s1)CCCCC2)C1CCS(=O)(=O)C1 (stereo not drawn)	none
Cc1ccnc(SCC(=O)c2ccc([N+](=O)[O-])cc2)n1	none
CCCC(=O)Nc1cc(OC)c(NC(=O)NC2CCCCC2)cc1OC	MrgX1 antag -4.58 | MrgX1 ant reconf inactive | HEK293 Ca flux inactive | HEK293 Ca counter inactive | HEK293 Ca cntr2 inactive
CN(c1ccccc1)S(=O)(=O)c1ccc(NC(=O)c2nc(S(C)(=O)=O)ncc2Cl)cc1	MrgX1 antag -5.7 | MrgX1 ant reconf inactive | HEK293 Ca flux inactive | HEK293 Ca counter inactive | HEK293 Ca cntr2 inactive
O=C1NC(NS(=O)(=O)c2ccccc2)(C(F)(F)F)C(=O)N1Cc1cccnc1 (stereo not drawn)	none
CCC1C(=O)C(CC)C(c2ccccc2)NC1c1ccccc1 (stereo not drawn)	none
Cc1nn2c(NCc3ccccn3)c3c(nc2c1-c1ccccc1)CCC3	none
O=[N+]([O-])c1ccc(N/N=C/c2cccs2)nc1	none
O=C(NNC(=S)NC(=O)c1sc2ccccc2c1Cl)c1ccc(Cl)cc1	MrgX1 antag -18 | MrgX1 ant reconf inactive | HEK293 Ca flux inactive | HEK293 Ca counter inactive | HEK293 Ca cntr2 inactive
COc1ccc(-c2nc(C3CCCCC3)c3cc(OC)ccc3n2)cc1	MrgX1 antag -5 | MrgX1 ant reconf inactive | HEK293 Ca flux inactive | HEK293 Ca counter inactive | HEK293 Ca cntr2 inactive
Cc1ccc(C(NC(=O)c2ccccc2)C(Cl)(Cl)Cl)cc1 (stereo not drawn)	none
COc1ccc(NC(=O)c2cccnc2N2CCCC2)cc1	MrgX1 antag -8.6 | MrgX1 ant reconf inactive | HEK293 Ca flux inactive | HEK293 Ca counter inactive | HEK293 Ca cntr2 47
Cc1[nH]c(=O)nc(SCc2ccc(Cl)c(Cl)c2)c1C#N	MrgX1 antag -7 | MrgX1 ant reconf inactive | HEK293 Ca flux inactive | HEK293 Ca counter inactive | HEK293 Ca cntr2 inactive
O=C1CC(=O)N(CCc2ccccc2)C(=O)N1CCc1ccccc1	MrgX1 antag -11 | MrgX1 ant reconf 79% | HEK293 Ca flux inactive | HEK293 Ca counter inactive | HEK293 Ca cntr2 inactive
Cc1cccc(C)c1NC(=O)NC1CC2CCC(C1)N2Cc1cccs1 (stereo not drawn)	MrgX1 antag -7.5 | MrgX1 ant reconf inactive | HEK293 Ca flux inactive | HEK293 Ca counter inactive | HEK293 Ca cntr2 inactive
